# Only some compounds are listed: those with a hit (about 4.1% of all), similar ones and a draw of the others.
# MC4R barr agon = agonists of human melanocortin 4 receptor (MC4R) beta-arrestin. actives 0.98% (n = 360,000). U2OS MC4R beta-arrestin complementation, luminescence; percent of melanotan II response, DMSO zero. P32245. activation, % at 8.9 µM;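 active means activation above a per-plate cutoff, the mean activation of sample wells on that plate plus 3 SD, cut at about 8% in these data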
# ATG4B inh = blocks human ATG4B protease cleavage of LC3 substrate; Q9Y4P1; ATG4B cleavage of LC3-PLA2, NBD-HPC fluorescence, 1 h; inhibition, % at 8.33 µM; actives 0.51% (n = 340,000); in the data active means inhibition above about 40%
# Target sequence (Q9Y4P1 whole entry, looked up): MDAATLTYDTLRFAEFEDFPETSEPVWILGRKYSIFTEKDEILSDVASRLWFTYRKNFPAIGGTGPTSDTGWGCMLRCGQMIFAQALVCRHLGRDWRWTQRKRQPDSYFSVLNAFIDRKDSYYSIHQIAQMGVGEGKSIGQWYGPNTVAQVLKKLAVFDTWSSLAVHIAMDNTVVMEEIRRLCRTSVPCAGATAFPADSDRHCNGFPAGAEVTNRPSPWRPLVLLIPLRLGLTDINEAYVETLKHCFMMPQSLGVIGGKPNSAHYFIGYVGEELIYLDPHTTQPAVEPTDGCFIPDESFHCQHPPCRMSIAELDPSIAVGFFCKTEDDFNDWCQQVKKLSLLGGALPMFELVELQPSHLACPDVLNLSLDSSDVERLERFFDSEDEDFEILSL
# SMARCA2 activ = SMARCA2 function activation, primary screen; MG213 cells, MMTV-luciferase reporter, dexamethasone, overnight; activation, % at 9.1 µM; actives 1% (n = 370,000); in the data active means activation above about 7.8%;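 further: 0% = vehicle wells and 100% = reference activator wells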
# MC4R antagonist = antagonists of human melanocortin 4 receptor (MC4R); inhibition, % at 6.5 µM; actives 0.48% (n = 360,000); MC4R-expressing cells, MTII-stimulated cAMP, LANCE TR-FRET; P32245; AID 540295;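 active means inhibition above its plate's cutoff, the mean of tested wells on that plate plus 3 SD, cut at about 29% in these data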;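 further: 0% = Melanotan II alone and 100% = Melanotan II plus saturating MCL0020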
#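 Assay system: human MC4R-expressing U2OS cells; reagent: Melanotan II stimulation of cells; dosing: 6.5 µM single dose; timing: compound 30 min, challenge 1 h, detection 1 h; signal: TR-FRET cAMP assay; replicates: one well per compound, no replicates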
# MPTP block = blocks calcium-induced mitochondrial swelling; actives 1.4% (n = 360,000); isolated mouse mitochondria, Ca2+ swelling absorbance, 30 min; inhibition, % at 10 µM; AID 602449;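 active means inhibition of 50% or more, scaled per plate between neutral and stimulator controls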;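 further: 0% = DMSO wells given calcium and 100% = 1 mM EGTA wells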
# SMARCA2 act conf = SMARCA2 activation, confirmation screen; shares compounds with SMARCA2 activ; MG213 cells, MMTV-luciferase with dexamethasone, luminescence, overnight; MG213 cells expressing E1A, Rb sequestered; DMSO wells 0%, reference activator 100%; activation, % at 9.1 µM; actives 30% (n = 3,500);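 active means activation above its plate's cutoff, the mean activation of tested wells plus 3 SD, cut at about 7.9% in these data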
# GAL4-VP16 Luc = GAL4-VP16 reporter activation counter-screen. shares compounds with SMARCA2 activ. HEK293 GAL4-VP16 pG5luc reporter, luciferase luminescence; scaled: DMSO wells 0%, SAHA wells 100%. activation, % at 9.1 µM. actives 41% (n = 3,500);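 active means activation above the solvent-only control well mean plus 3 SD, averaged across control plates, cut at about 5.2% in these data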
# Numbers without * were called inactive; . = no result given.
SMILES,MC4R barr agon,ATG4B inh,SMARCA2 activ,MC4R antagonist,MPTP block,SMARCA2 act conf,GAL4-VP16 Luc
Cc1ccc(N/N=C(\C#N)C(=N)N2CCCCCC2)cc1,-3.1,-2.5,8.3*,-7.0,-0.1,11.6*,13.6*
CCCCN1CCN(C(=O)c2ccc(CNC(=O)c3cccc(Br)c3)cc2)CC1,.,.,2.3,.,.,.,.
CCN(CC)S(=O)(=O)c1ccc(Oc2ccccc2)c(N)c1,-0.3,-6.1,-2.1,-3.4,0.7,.,.
O=C(Oc1ccc2ccccc2c1Cl)N1CCCCCC1,-0.9,8.0,9.3*,-3.2,-0.9,5.4,23.6*
Oc1c(N=Nc2ccc(F)cc2)ccc2ccccc12,1.8,-1.4,10.8*,13.3,7.2,4.0,8.6*
Cc1nc2cc(-c3ccc(Cl)cc3)nn2c(NCCN(C)C)c1C,1.0,-1.5,9.9*,-1.3,-3.3,18.6*,7.9*
CC(=O)c1c(C)[nH]c(-c2ccccc2)nc1=S,-0.1,1.1,10.6*,-2.3,-0.1,-2.6,-0.3
O=C(CSc1nnc(-c2ccccc2F)o1)NC1CC1,-1.2,-7.5,0.5,6.2,-0.3,.,.
O=C(COc1ccccc1)NNC(=O)c1cc2ccccc2o1,-1.9,9.5,9.6*,-1.0,0.5,1.4,1.6
COCCn1c(SCC(=O)Nc2ccccc2OC)nc2ccccc2c1=O,-1.1,-3.4,-3.4,-20.7,1.1,.,.
COc1ccc2c(c1)oc(=O)c1ccccc12,0.6,-6.6,2.8,-3.4,-2.9,.,.
COC(=O)C1=C(C)N(C)C(=NCC2CC2)NC1c1cccc(C(F)(F)F)c1 (stereo unspecified),.,.,-6.3,.,.,.,.
COc1nc(C)ccc1-c1noc(-c2cccnc2)n1,1.1,1.2,10.9*,16.2,-2.5,4.5,7.1*
Cc1ccc(O)c(C2=Nc3ccccc3N=C(c3cccc([N+](=O)[O-])c3)C2)c1,0.3,8.2,8.7*,5.5,1.7,0.5,1.1
CC(=O)c1cccc(NC(=S)NNC(=O)c2ccc(C)c([N+](=O)[O-])c2)c1,-0.3,14.0,2.5,-1.7,-1.1,.,.
CCN(CC)CCNc1nc2cc(OC)c(OC)cc2c2nc(-c3ccccc3)nn12,-0.8,-25.4,9.7*,-9.7,-1.4,26.0*,0.9
Cc1cc(Cl)ccc1NC(=S)NCc1ccc(S(N)(=O)=O)cc1,2.0,9.2,0.7,-0.9,-1.0,.,.
CCN(CC)CCNC(=O)c1cc2c(=O)n(C)c3ccccc3c2s1,-2.2,6.1,14.0*,7.9,0.0,13.5*,2.1
COc1cccc(-c2nn3c(-c4ccccn4)nnc3s2)c1,-1.8,1.2,8.7*,-0.1,3.5,3.1,1.4
Cc1ccc(NC(=O)[C@@H]2CC(=O)O[C@@H]2c2ccccc2)cc1C,.,.,-2.1,.,.,.,.
c1ccc2[nH]c(-c3ccncc3)nc2c1,-3.6,-5.0,9.5*,-0.9,-0.4,1.2,2.5
Cc1ccc(Cc2c(-c3ccc(Br)cc3)nc3cc(C)ccn23)cc1,-1.6,.,8.2*,-13.8,-3.6,4.7,4.3
COc1ccc(C(=O)CSc2nnc(-c3n[nH]c4c3CCC4)n2N)cc1OC,.,.,5.2,.,.,.,.
COc1ccc(N2CCN(CCCNC(=O)CCc3cccc(Cl)c3)CC2)cc1,.,.,4.2,.,.,.,.
CCOC(=O)Cn1cc(CN2C(C(=O)OC)CN(C3CC3)CCS2(=O)=O)nn1 (stereo unspecified),.,.,-5.4,.,.,.,.
SMILES,MC4R barr agon,ATG4B inh,SMARCA2 activ,MC4R antagonist,MPTP block,SMARCA2 act conf,GAL4-VP16 Luc
COc1cc(C(N)=O)ccc1OCc1ccccc1,-0.1,-2.5,-2.5,0.9,0.7,.,.
O=C(Nc1c(-c2ccccc2)nc2ncccn12)C1CC1,.,.,-0.7,.,.,.,.
CCCCNC(=O)C[C@H]1C[C@@]2(C(=O)OC)C(=C[C@H](C3CCCC3)O[C@@H]2C)N(Cc2cccc3ccccc23)C1=O,.,.,-2.5,.,.,.,.
N/N=C(/Cc1nc2ccccc2[nH]1)c1ccc([N+](=O)[O-])cc1,-1.8,-7.0,8.2*,3.6,0.1,4.4,5.9*
CC(=O)Nc1nnc(Cc2ccccc2)s1,-2.3,-9.5,12.8*,-2.5,0.5,2.3,1.4
CC1(C(=O)NCCN2CCOCC2)C=CC2(CCCCC2)N1C(=O)c1ccccc1 (stereo unspecified),0.2,7.7,8.7*,0.8,0.2,3.0,2.1
